We go through 19 compounds from ChEMBL document CHEMBL4270618, “Synthesis and biological evaluation of a library of hybrid derivatives as inhibitors of influenza virus PA-PB1 interaction” (Eur J Med Chem, 2018).

SMILES strings stand for the structures.

A short description of data set [1]: Cytotoxicity against HEK293T cells assessed as decrease in cell viability after 24 hrs by MTT assay. The class given is cell-based, HEK-293T. The following applies: human. The method, boiled down: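 HEK 293T at 2×10^4 cells/well with 2-fold serial dilutions from 250 µM, or DMSO, for 24 h. MTT (5 mg/mL stock in PBS) added for 4 h at 37 °C, then solubilised for 3 h at 37 °C. Absorbance read at 620 nm, DMSO wells = 100% viability. CC50 as mean ± SD, ≥3 independent experiments in duplicate.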
A general note: Tetrazolium assays rely on reduction of a dye to a coloured formazan, in cell work by metabolically active cells.

Data set [2] in a line: Cytotoxicity against MDCK cells assessed as decrease in cell viability after 48 hrs by MTT assay. Conditions: dog. In kind it is cell-based, Canis lupus familiaris. Put shortly:
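MDCK at 5×10^3 cells/well with 2-fold serial dilutions from 250 µM, or DMSO, for 48 h. MTT (5 mg/mL stock in PBS) added for 4 h at 37 °C, then solubilising solution for 3 h at 37 °C. Absorbance read at 620 nm against DMSO = 100%. CC50 as mean ± SD, ≥3 experiments in duplicate.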

The target in data set [3] is PA/PB1 (Influenza A virus (A/Puerto Rico/8/1934(H1N1)), UniProt P03431+P03433). Description: Inhibition of Influenza A virus A/PR/8/34 (H1N1) 6His-tagged PA (239 to 716 residues)/GST-tagged PB1 (1 to 25 residues) interaction expressed in Escherichia coli incubated overnight by ELISA. Put shortly:
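Wells coated with 400 ng E. coli-expressed 6His-PA(239–716) for 3 h at 37 °C, then blocked with 2% BSA/PBS for 1 h. 200 ng GST-PB1(1–25), or GST control, in serum-free DMEM added with compound or DMSO, overnight at room temperature. Bound protein detected with HRP-anti-GST and TMB, OD450. DMSO = 100% interaction. IC50 as mean ± SD, ≥3 experiments in duplicate.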
On the technique in general: An ELISA detects its analyte on a solid surface through an enzyme-linked reagent.

Data set [4] shares this target. Kind of data set: Inhibition of Influenza A virus A/PR/8/34 (H1N1) PA-PB1 interaction expressed in HEK293T cells assessed as decrease in RNA polymerase activity incubated for 24 hrs by minireplicon based luciferase reporter gene assay. In kind it is cell-based. The method, boiled down: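 HEK 293T (2×10^5/well) transfected 24 h after seeding, by calcium phosphate, with PR8 PB1, PB2, PA and NP plasmids (100 ng each), a PolI firefly-luciferase minireplicon (50 ng) and SV40-Renilla (50 ng) for normalisation. Compound or DMSO present during transfection; medium renewed at 4 h with compound. Dual luciferase read at 24 h. EC50 as mean ± SD, ≥3 experiments in duplicate.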
In general terms: In antiviral work, replicon cells carry a viral genome segment that copies itself.

The test system of a further data set is Influenza A virus. Description: Antiviral activity against Influenza A virus A/PR/8/34 (H1N1) infected in MDCK cells measured after 2 days by plaque reduction assay. In kind it is functional, organism-based. The following applies: A/Puerto Rico/8/1934(H1N1), 48 h. The method, boiled down:
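MDCK monolayers infected with PR8 (H1N1, Cambridge lineage) at 40 PFU/well for 1 h at 37 °C with compound at various concentrations, in DMEM with 1 µg/mL TPCK-trypsin and 0.14% BSA. Overlay of the same medium with 1.2% Avicel plus compound. After 2 days, fixed with 4% formaldehyde, stained with 0.1% toluidine blue, plaques counted. DMSO mean = 100%. EC50 reported as mean ± SD, ≥3 independent experiments in duplicate.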

Usually CC50 stands for the concentration giving 50% cytotoxicity. In general, IC50 refers to the concentration that inhibits the measured activity by half. Read a low IC50 as inhibition by little substance. By EC50 is commonly meant the midpoint of the concentration-response curve. As to `CSCC[C@H](N)C(=O)N[C@@H](CC(=O)O)C(=O)N[C@H](C(=O)N[C@@H](CC(N)=O)C(=O)N1CCC[C@H]1C(=O)N[C@H](C(=O)N[C@@H](CC(C)C)C(=O)N[C@@H](CC(C)C)C(=O)N[C@@H](Cc1ccccc1)C(=O)N[C@@H](CC(C)C)C(=O)N[C@@H](CCCCN)C(=O)N[C@H](C(=O)N1CCC[C@H]1C(=O)N[C@@H](C)C(=O)N[C@@H](CCC(N)=O)C(=O)N[C@@H](Cc1ccc(O)cc1)C(=O)NCC(=O)N[C@@H](CCCNC(=N)N)C(=O)N[C@@H](CCCCN)C(=O)N[C@@H](CCCCN)C(=O)N[C@@H](CCCNC(=N)N)C(=O)N[C@@H](CCCNC(=N)N)C(=O)N[C@@H](CCC(N)=O)C(=O)N[C@@H](CCCNC(=N)N)C(=O)N[C@@H](CCCNC(=N)N)C(=O)N[C@@H](CCCNC(=N)N)C(=O)N1CCC[C@H]1C(=O)N1CCC[C@H]1C(=O)O)C(C)C)[C@@H](C)O)C(C)C`, in data set [1], the CC50 at 24 h is more than 250 µM. Further, the CC50 at 48 h in data set [2] is more than 250 µM. In data set [3], this compound came in with an IC50 of 31.7 µM. In addition, the EC50 in data set [4] came out at 15.5 µM; in the data set with Influenza A virus, 49.7 µM.

Take `Cc1cccc(NC(=O)CSc2nc(-c3ccccc3)cc(-c3ccccc3)c2C#N)c1`: in data set [1], the CC50 at 24 h was more than 250 µM. In data set [2], the 50% cytotoxic concentration (CC50) at 48 h is more than 250 µM. For the same compound, the EC50 in data set [4] was 86.6 µM.

On to `COC(=O)C[C@H](NC(=O)[C@@H](NC(=O)CSc1nc(-c2ccccc2)cc(-c2ccc(C)cc2)c1C#N)C(C)C)C(=O)N[C@@H](CCSC)C(=O)OC`, for which, in data set [2], the CC50 at 48 h was more than 250 µM. In data set [3], this compound showed an IC50 of 68 µM. The compound also registered an EC50 in the data set on Influenza A virus of more than 100 µM.

With `COC(=O)[C@H](Cc1cnc[nH]1)NC(=O)CSc1nc(-c2ccccc2)cc(-c2ccc(C)cc2)c1C#N`, the CC50 at 48 h in data set [2] was determined as 152 µM. In addition, half-maximal inhibition in data set [3] (IC50) required 32 µM. This compound also registered a 50% effective concentration (EC50) with Influenza A virus of 80 µM.

Regarding `COC(=O)[C@H](CCCNC(=N)N)NC(=O)CSc1nc(-c2ccccc2)cc(-c2ccc(C)cc2)c1C#N`, the CC50 at 48 h in data set [2] is more than 250 µM. Besides, in data set [3], 48 µM corresponded to half-maximal inhibition (IC50). Further, the EC50 with Influenza A virus was more than 100 µM.

With `CC[C@H](C)[C@H](NC(=O)CSc1nc(-c2ccccc2)cc(-c2ccc(C)cc2)c1C#N)C(=O)OC`, in data set [1], the CC50 at 24 h was 229 µM. Besides, the CC50 at 48 h in data set [2] was more than 250 µM. For the same compound, in data set [3], the IC50 came out at 36 µM. Also, the EC50 came out at 53 µM in data set [4] and 39 µM in the data set on Influenza A virus.

Take `Cc1ccc(-c2cc(-c3ccccc3)nc(SCNC(=O)OC(C)(C)C)c2C#N)cc1`: in data set [2], the CC50 at 48 h is more than 250 µM. The compound also came in with an IC50 in data set [3] of more than 200 µM. Also, the 50% effective concentration (EC50) in the data set with Influenza A virus is more than 100 µM.

Take `NC(=O)c1ncn([C@@H]2O[C@H](CO)[C@@H](O)[C@H]2O)n1` [RIBAVIRIN]: the CC50 at 24 h in data set [1] was more than 250 µM. Moreover, in data set [2], the CC50 at 48 h is more than 250 µM. Moreover, the EC50 in data set [4] worked out at 23.8 µM.

As to `COC(=O)[C@H](Cc1ccccc1)NC(=O)CSc1nc(-c2ccccc2)cc(-c2ccc(C)cc2)c1C#N`, the CC50 at 48 h in data set [2] stood at 240 µM. The compound further displayed an IC50 in data set [3] of more than 200 µM. A half-maximal response with Influenza A virus (EC50) required 68 µM.

Take `COC(=O)[C@H](CC(C)C)NC(=O)CSc1nc(-c2ccccc2)cc(-c2ccc(C)cc2)c1C#N`: the CC50 at 48 h in data set [2] was 215 µM. The IC50 in data set [3] came to 149 µM. In the data set with Influenza A virus, this compound registered an EC50 of 97 µM.

As for `COC(=O)[C@@H](NC(=O)CSc1nc(-c2ccccc2)cc(-c2ccc(C)cc2)c1C#N)C(C)C`, the CC50 at 24 h in data set [1] was more than 250 µM. Also, the CC50 at 48 h in data set [2] came to 210 µM. This compound had an IC50 in data set [3] of 167 µM. Moreover, the EC50 in data set [4] stood at 41 µM; in the data set on Influenza A virus, 52 µM.

On to `COC(=O)CC[C@H](NC(=O)CSc1nc(-c2ccccc2)cc(-c2ccc(C)cc2)c1C#N)C(=O)OC`, for which the CC50 at 48 h in data set [2] was more than 250 µM. Besides, in data set [3], half-maximal inhibition (IC50) was put at 187 µM. The compound further returned a concentration for a half-maximal effect (EC50) in the data set with Influenza A virus of more than 100 µM.

Take `COC(=O)[C@H](Cc1ccc(O)cc1)NC(=O)CSc1nc(-c2ccccc2)cc(-c2ccc(C)cc2)c1C#N`: in data set [2], the CC50 at 48 h was more than 250 µM. For the same compound, in data set [3], the IC50 turned out to be 18 µM. The same compound yielded an EC50 with Influenza A virus of more than 100 µM.

For `Cc1ccc(-c2cc(-c3ccccc3)nc(SCC(=O)N[C@H](C(=O)N[C@@H](CC(=O)O)C(=O)O)C(C)C)c2C#N)cc1`, the 50% cytotoxic concentration (CC50) at 48 h in data set [2] is more than 250 µM. The compound also yielded an IC50 in data set [3] of 77 µM. Besides, in the data set on Influenza A virus, the EC50 was 100 µM.

Consider `CCC(CC)O[C@@H]1C=C(C(=O)O)C[C@H](N)[C@H]1NC(C)=O` [OSELTAMIVIR CARBOXYLATE], for which the CC50 at 24 h in data set [1] is more than 250 µM. In addition, the CC50 at 48 h in data set [2] is more than 250 µM. For the same compound, in the data set on Influenza A virus, the concentration for a half-maximal effect (EC50) is 0.015 µM.

For the compound `Cc1ccc(-c2cc(-c3ccccc3)nc(SCC(=O)O)c2C#N)cc1`, the half-maximal cytotoxic concentration (CC50) at 24 h in data set [1] came out at 218 µM. Further, the CC50 at 48 h in data set [2] was more than 250 µM. In addition, inhibition in data set [3] was half-maximal at 56 µM (IC50). In addition, the results for the EC50 (in data set [4]; with Influenza A virus) were 43 µM and 65 µM, respectively.

For the compound `COC(=O)C[C@H](NC(=O)[C@@H](NC(=O)CSc1nc(-c2ccccc2)cc(-c2ccc(C)cc2)c1C#N)C(C)C)C(=O)OC`, the CC50 at 24 h in data set [1] was more than 250 µM. In data set [2], the CC50 at 48 h was more than 250 µM. The same compound yielded an IC50 in data set [3] of 143 µM. In addition, the EC50 in data set [4] is 59 µM; in the data set on Influenza A virus it was 49 µM.

On to `Cc1ccc(-c2cc(-c3ccccc3)nc(SCC(N)=O)c2C#N)cc1`, for which the CC50 at 24 h in data set [1] amounted to 218 µM. Further, the CC50 at 48 h in data set [2] was more than 250 µM. In data set [3], this compound displayed an IC50 of 102 µM. Besides, the EC50 was 65 µM in data set [4] and 41 µM in the data set on Influenza A virus.

Consider `Cc1ccc(-c2cc(-c3ccccc3)nc(SCC(=O)N[C@H](C(=O)O)C(C)C)c2C#N)cc1`, for which the CC50 at 24 h in data set [1] came out at 250 µM. Further, in data set [2], the 50% cytotoxic concentration (CC50) at 48 h is more than 250 µM. In data set [3], this compound returned an IC50 of 76 µM. For the same compound, the EC50 in data set [4] amounted to 77 µM; in the data set on Influenza A virus, 50 µM.
